Published values pooled from the literature.
Lines come from different studies, so protocols differ.
Organism: Klebsiella pneumoniae
Effect on: microbial growth

C[C@@H](O)[C@H]1C(=O)N2C(C(=O)O)=C(SCCN=CN)C[C@H]12 — MIC (broth dilution; ATCC13883): 4 µg/mL
[H]/N=C(/N)N[C@H]1[C@H](O)[C@@H](O)[C@H](O[C@@H]2O[C@@H](C)[C@](O)(C=O)[C@H]2O[C@@H]2O[C@@H](CO)[C@H](O)[C@@H](O)[C@@H]2NC)[C@@H](N/C(N)=N\[H])[C@@H]1O — MIC (broth dilution; ATCC700603): > 512 µg/mL
CN(C)c1ccc(O)c2c1C[C@H]1C[C@H]3[C@H](N(C)C)C(O)=C(C(N)=O)C(=O)[C@@]3(O)C(O)=C1C2=O — MIC (broth dilution; ATCC43816): 1 µg/mL
CCCCCCCCN=c1ccn(CCCCCCCCCCn2ccc(=NCCCCCCCC)cc2)cc1 — MIC (ATCC4352): 0.5 µM
CN(C)[C@@H]1C(O)=C(C(N)=O)C(=O)[C@@]2(O)C(O)=C3C(=O)c4c(O)cccc4[C@@](C)(O)[C@H]3C[C@@H]12 — MIC (broth dilution; ATCC10031; 12 h): 0.13 µg/mL
Cc1nnc(SCC2=C(C(=O)O)N3C(=O)[C@@H](NC(=O)Cn4cnnn4)[C@H]3SC2)s1 — MIC (broth dilution; ATCC43816): 1 µg/mL
CCCCCCC#Cc1cncc(-c2nnc(SCc3cc([N+](=O)[O-])cc([N+](=O)[O-])c3)n2CCCN)c1 — MIC (broth dilution; DSM30104): > 64 µg/mL
CN(C)[C@@H]1C(O)=C(C(N)=O)C(=O)[C@@]2(O)C(O)=C3C(=O)c4c(O)cccc4[C@@](C)(O)[C@H]3C[C@@H]12 — MIC (broth dilution; ATCC27736; 16 h): 3.1 µM
CCCCCCC#Cc1cncc(-c2nnc(SCc3cc([N+](=O)[O-])cc([N+](=O)[O-])c3)n2CCOC2OC(CN)C(O)C2O)c1 (stereo not drawn) — MIC (broth dilution; DSM30104): > 64 µg/mL
CC[C@H]1OC(=O)[C@H](C)[C@@H](O[C@H]2C[C@@](C)(OC)[C@@H](O)[C@H](C)O2)[C@H](C)[C@@H](O[C@@H]2O[C@H](C)C[C@H](N(C)C)[C@H]2O)[C@](C)(O)C[C@@H](C)CN(C)[C@H](C)[C@@H](O)[C@]1(C)O — MIC (broth dilution; ATCC13883): 1 µg/mL
O=C(O)c1cn(C2CC2)c2cc(N3CCNCC3)c(F)cc2c1=O — MIC (broth dilution; ATCC700603): > 512 µg/mL
CO[C@@]1(NC(=O)Cc2cccs2)C(=O)N2C(C(=O)O)=C(COC(N)=O)CS[C@@H]21 — MIC (broth dilution; ATCC43816): 1 µg/mL
CO/N=C(\C(=O)N[C@@H]1C(=O)N2C(C(=O)O)=C(CSc3nc(=O)c(=O)[nH]n3C)CS[C@H]12)c1csc(N)n1 — MIC (broth dilution; ATCC700603): > 512 µg/mL
CC1(C)S[C@@H]2[C@H](NC(=O)[C@H](N)c3ccccc3)C(=O)N2[C@H]1C(=O)O — MIC (broth dilution; ATCC43816): 172 µM
CC1(C)S[C@@H]2[C@H](NC(=O)[C@H](N)c3ccc(O)cc3)C(=O)N2[C@H]1C(=O)O — MIC (broth dilution; ATCC13883): > 64 µg/mL
C[C@H]1COc2c(N3CCN(C)CC3)c(F)cc3c(=O)c(C(=O)O)cn1c23 — MIC (broth dilution; ATCC43816): < 0.5 µg/mL
CNC(C)C1CCC(N)C(OC2C(N)CC(N)C(OC3OCC(C)(O)C(NC)C3O)C2O)O1 (stereo not drawn) — MIC (broth dilution; ATCC13883): 2 µg/mL
CCN1CCN(C(=O)N[C@@H](C(=O)N[C@@H]2C(=O)N3[C@@H]2SC(C)(C)[C@@H]3C(=O)O)c2ccccc2)C(=O)C1=O — MIC (broth dilution; ATCC43816): 4 µg/mL
CCCCCCC#Cc1cncc(-c2nnc(SCc3cc(C(F)(F)F)cc(C(F)(F)F)c3)n2CCCN)c1 — MIC (broth dilution; DSM30104): 32 to 64 µg/mL
C[C@H]1[C@H](NC(=O)/C(=N\OC(C)(C)C(=O)O)c2csc(N)n2)C(=O)N1S(=O)(=O)O — MIC (broth dilution; ATCC43816): < 0.5 µg/mL
[H]/N=C(\N/C(=N/[H])NCCCCCCNC(=N)NC(=N)Nc1ccc(Cl)cc1)Nc1ccc(Cl)cc1 — MIC (ATCC4352): 1 µM
